Consider 167 variants from the RNAGym collection of RNA variant scans (doi:10.1126/science.aae0568).

Fewer inactive variants are shown than the library holds.

To fix the notation:
B1: tRNA (parent)
chain: GUUCCGUUGGCGUAAUGGUAACGCGUCUCCCUCCUAAGGAGAAGACUGCGGGUUCGAGUCCCGUACGGAACG

The variants in this data set derive from B1. The data set is described as follows: yeast fitness relative to wild type (ratio to wild type); higher = fitter; tRNA-Arg(CCU), competitive growth, 37 C, YPD. The gist of the method: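 Changes in genotype frequencies gave Darwinian fitness relative to wild type. Frequencies were read by 100-nucleotide paired-end sequencing of gene amplicons before and after pooled Saccharomyces cerevisiae strains, carrying tRNA-Arg(CCU) gene variants at the native locus, were competed in YPD at 37°C for 24 hours in six replicates. A genotype was kept only with ≥ 100 starting reads, and estimates < 0.5 were set to 0.5.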
In the case of A36C G38C, the yeast fitness was 0.524.
As to A36C G68A, the yeast fitness was 0.56.
With A36U A42C C55G C61G, the yeast fitness was at most 0.5.
In the case of U35C C46A C49A, the yeast fitness is at most 0.5.
As for U35A G44A, the figure is 0.715.
On to A36U A42C C61G, for which the yeast fitness was at most 0.5.
Regarding A36G G38C G63A, the yeast fitness was at most 0.5.
To A36C A42U belongs 0.639.
As for A36G A42U U53C G58C, the figure is 0.569.
To U35A A40U C46G U53A belongs at most 0.5.
Consider C34U C66U G67A, for which the yeast fitness was at most 0.5.
As for U35G G67A, the figure is 0.616; as for U35C A42C U64A, at most 0.5.
To U35A C60G G63A belongs 0.503.
As for A36C A45C C49U C55G C62A G68A, the yeast fitness is at most 0.5.
As for U35G G52A, the figure is at most 0.5.
Consider A36C A45C G48A, for which the yeast fitness is at most 0.5.
To C34U U59A belongs 0.762.
To A36C A45U U59A belongs at most 0.5; to U35A G38C, 0.527; to C34U C46G G58C C60U C66G, at most 0.5.
U35G G44A: the yeast fitness turned out to be 0.509.
To A36C A57U belongs 0.509; to U35C G52C G67C, 0.533; to U35G A70C, 0.711.
To C34U C62U belongs 0.673; to A36G A45C C66U, 0.787; to A36U A45G, 0.606.
To U35C A65C belongs 0.807.
For A36U A37U, the yeast fitness worked out at 0.587.
C34U A37U G41A G50C: the yeast fitness was at most 0.5.
As for A36G G48C C60A, the figure is at most 0.5; as for A36U A43U, 0.638.
To U35C G41C A65C belongs at most 0.5; to C34U A36C A70C, 0.594.
To C34U C62G C66G G67U belongs at most 0.5; to C34U A36U C66U, at most 0.5; to U35A G38A C61G, at most 0.5.
With A36C G41A U53C A65U, the yeast fitness is at most 0.5.
Take A36C G48C C62U: the yeast fitness was at most 0.5.
To A36G C60G A70G belongs at most 0.5.
For the variant A36G U64C, the yeast fitness was 0.78.
To C34U A37G C46U C61A belongs 0.589; to A36G A45C C55G G58C, 0.689.
To U35C A45U C49A belongs 0.594.
As for C34U G44C U47G A65C C66G, the figure is at most 0.5.
Turning to A36G A37U C66A A69U, the yeast fitness is at most 0.5.
To C34U A40C C62U belongs 0.507.
To C34U A69U belongs 0.667.
To U35G A45U belongs 0.589.
As for C34U A43G, the yeast fitness was found to be 0.789.
To C34U C49G G52C C55U C62G belongs 0.75; to A36G A70U, 0.832.
As for A36G A70G, the figure is 0.914; as for A36G A70C, 1.02.
To A36G U54A belongs 0.691.
With C34U A36U, the yeast fitness is at most 0.5.
On to U35C G39A U53A, for which the yeast fitness is 0.567.
To U35A C60G C62G G68A belongs at most 0.5; to U35C A43C, 0.927.
As for U35C A43G, the figure is 0.783.
As for U35C A43U, the figure is 0.971; as for A36C G56C A57C, 0.593; as for A36C A37G G56A, at most 0.5.
As for C34U G39C A45G, the yeast fitness is at most 0.5.
As to U35A G52A, the yeast fitness was found to be 0.532.
To U35C G44A C46G G50C U53A C66A belongs at most 0.5.
As for U35A A57C C62U, the figure is at most 0.5; as for C34U A42U C66U, at most 0.5; as for A36G A37U G56C, at most 0.5.
Take U35A A57U C66G: the yeast fitness is at most 0.5.
As for U35A A37G A43U A45C C61U, the figure is at most 0.5; as for U35A A45C G68U, at most 0.5.
As for A36G C61G, the figure is 0.659; as for U35A C46G C49U, 0.527.
Consider U35A U54C C61G, for which the yeast fitness was determined as 0.645.
With U35A G58A G67C, the yeast fitness is at most 0.5.
As for C34U A42C, the figure is 0.664; as for C34U A42U, 0.74.
To A36G A57G belongs 0.985; to A36G C61G A69G, 0.56.
To A36C A57U C60A belongs at most 0.5; to C34U A40G A69U, 0.574; to C34U A70G, 0.803.
C34U A70C: the yeast fitness amounted to 0.73.
As for C34U A70U, the figure is 0.662; as for U35C G50A, 0.927; as for U35C G50C, 0.703.
To C34G U64G belongs 0.518; to C34G U64A, 0.654; to U35G C49A, 0.595.
As for U35C G51U, the yeast fitness is 0.527.
As for C34U C49A G56C C62A A65C, the figure is 0.519; as for U35C G52A, 0.658.
On to A36G A57G C61U, for which the yeast fitness turned out to be 0.56.
As for A36U A40U, the figure is 0.591; as for A36U A40C, 0.54; as for A36G U53A, 0.754.
To C34U A36G C55A belongs at most 0.5; to A36G A37C A43G, 0.63.
Turning to U35C U53A, the yeast fitness came to 0.56.
On to A36C G50A, for which the yeast fitness is 0.608.
As for C34U G44A A65G, the figure is at most 0.5; as for U35C G50A C55U, at most 0.5; as for C34U A36C C46G, at most 0.5.
To U35C C62U belongs 0.882.
As for A36C U47A G56U, the figure is 0.617.
As to A36C C61U, the yeast fitness came out at 0.581.
As for C34U C55G, the yeast fitness came out at 0.56.
To A36G G48A G51C belongs at most 0.5; to C34U C61G A65C C66G, at most 0.5; to C34U A40C G68C, at most 0.5.
As for C34U C46G A69U, the figure is 0.576.
As for C34U A40C A42C G48A, the figure is at most 0.5; as for U35A A57U U59C, at most 0.5; as for A36C A42G C61A, at most 0.5.
As for C34U G39C G50A, the yeast fitness is 0.557.
C34U C49U: the yeast fitness was 0.866.
On to A36G A45C G52C, for which the yeast fitness amounted to 0.533.
As to U35G U59A, the yeast fitness was found to be 0.646.
As for U35G A65U, the figure is 0.606; as for A36C G44U, at most 0.5; as for A36C C46G, 0.543.
To A36C C46U belongs 0.577.
To U35G G38C G63A belongs at most 0.5.
A36G C62G: the yeast fitness came to 0.905.
As for A36G C62U, the figure is 1.05; as for A36G C62A, 0.672; as for U35C A45G, 0.773.
To A36C A37C U53G C66U A70C belongs 0.531; to U35C C46U A69U, 0.832.
As to U35C G58A C60U, the yeast fitness was at most 0.5.
To A36G G44A belongs 0.978.
U35A A37U G52A U59C C66A G67A: the yeast fitness is at most 0.5.
As for C34U G58A A65U, the yeast fitness was determined as 0.618.
As for A36C A45C U54A A57C, the figure is 0.538.
To A36C A42U A43G G63C belongs 0.509; to A36C A42U A65U, 0.647.
On to C34U G51U U54A C60U A65C, for which the yeast fitness is at most 0.5.
On to C34U G67A, for which the yeast fitness was determined as 0.744.
Turning to U35G C61U, the yeast fitness is 0.792.
As for A36U A43C U53C, the figure is at most 0.5; as for A36C G50C U53C, at most 0.5.
As for A36G G38C G58C, the figure is 0.687.
To U35G A69C belongs 0.592; to C34U G68C, 0.773.
Take A36U A45U C46A C66U A69U: the yeast fitness was at most 0.5.
To C34U A36C U53C belongs at most 0.5; to A36G G56A A70G, 0.595; to C34U U54C C61A, at most 0.5.
As for U35C A36U G38A C46A U54C, the figure is at most 0.5; as for A36G A43U U47G U53G, at most 0.5; as for A36C A40C, 0.572.
C34U A36U G52C A69U: the yeast fitness is at most 0.5.
To C34U G56A belongs 0.798; to U35C C66G, 0.657.
To U35C C66U belongs 0.781; to A36U A40U A45G G58C, 0.565; to A36C C49U G67C, 0.532.
To A36C U64C belongs 0.824.
In the case of A36C U64A, the yeast fitness turned out to be 0.932.
To A36G A37U C61G belongs at most 0.5; to U35A A43G, 0.624.
Take A36C C49A U54C U64C: the yeast fitness was at most 0.5.
Consider U35G C55U, for which the yeast fitness is 0.664.
Turning to U35C A40C, the yeast fitness was determined as 0.795.
As for U35C A40G, the figure is 0.711.
